Experimental data collected from several papers.
Protocols differ between the studies behind these lines. pEC50, pIC50, pKd, pKi: −log10 of the molar value.
CYP17A1: Steroid 17-alpha-hydroxylase/17,20 lyase (CYP17A1, Homo sapiens, UniProt P05093)
MRGPRX2: Mas-related G-protein coupled receptor member X2 (MRGPRX2, Homo sapiens, UniProt Q96LB1)

Structure (SMILES) | target | test | setting | endpoint | result
C/C(=C\[N+](=O)[O-])c1ccccc1 | OYE1 (Saccharomyces pastorianus, UniProt Q02899) | binding, absorbance |  | pKd | 3.77
Nc1ncc(-c2nc(N3CCOCC3)nc(N3CCOCC3)n2)c(C(F)F)n1 | Phosphatidylinositol 4,5-bisphosphate 3-kinase catalytic subunit alpha isoform (PIK3CA, Homo sapiens, UniProt P42336) | ligand displacement, TR-FRET |  | pIC50 | 7.66
Cc1cc2c(cc1Br)NC(=O)/C2=N/N=C1/C(=O)Nc2cc(Br)c(C)cc21 | Glycogen synthase kinase-3 beta (GSK3B, Homo sapiens, UniProt P49841) | enzyme activity, inhibitor |  | pIC50 | ~10.52
CCCc1cc(C)[nH]c(=O)c1CNC(=O)c1cc(-c2ccc(N3CCN(CCCCc4cn(CCN5C(=O)\C(=C/C=C/C=C6/N(CCC(=O)OCOC(C)=O)c7ccc(C(=O)OCOC(C)=O)cc7C6(C)C)C(=O)N(CC)C5=O)nn4)CC3)nc2)cc2c1cnn2C(C)C | Histone-lysine N-methyltransferase EZH2 (EZH2, Homo sapiens, UniProt Q15910) | enzyme activity, inhibitor, radiometric |  | pIC50 | 7.68
COc1cc(C(=O)N2CC[C@@H](O)[C@@H](N)C2)cc2nc(-c3cc4ccccc4n3CC3CC3)n(C)c12 | Vasopressin V1a receptor (AVPR1A, Homo sapiens, UniProt P37288) | calcium signal, antagonist, fluorescence |  | pIC50 | 4.60
CC(=O)[C@H]1CC[C@H]2[C@@H]3CCC4=CC(=O)CC[C@]4(C)[C@H]3CC[C@]12C | CYP17A1 | binding, absorbance |  | pKd | 6.13
CC(C)=CCc1c(O)cc2c(c1O)C(=O)C[C@@H](c1ccc(O)cc1)O2 | Cytochrome P450 1A1 (CYP1A1, Homo sapiens, UniProt P04798) | enzyme activity, inhibitor, fluorescence | 15 min, pH 7.4 | pKi | 6.23
C/C=C1\NC(=O)[C@H](C)NC(=O)[C@@H](NC(=O)[C@@H](Cc2ccc(O)cc2)NC(=O)[C@@H](NC(=O)/C(C)=C/C)C(C)C)[C@@H](C)OC(=O)[C@H](CC[S+](C)[O-])NC(=O)[C@@H](CCC(=O)O)NC1=O (stereo partly drawn) | Chymotrypsin-like elastase family member 1 (CELA1, Sus scrofa, UniProt P00772) | enzyme activity, inhibitor, absorbance |  | pIC50 | 5.14
COC(=O)Nc1nc2cc(C(=O)c3ccc(F)cc3)ccc2[nH]1 | Vascular endothelial growth factor receptor 2 (KDR, Homo sapiens, UniProt P35968) | enzyme activity, inhibitor, TR-FRET |  | pIC50 | 6.33
CC[C@H](C)[C@H](NC(=O)[C@@H]1CCCN1C(C)=O)C(=O)N[C@@H](CCC(=O)O)C(=O)N[C@H](C(=O)N[C@@H](CS)C(=O)N[C@@H](CCSC)C(=O)N[C@@H](Cc1ccc(O)cc1)C(=O)N[C@@H](CCCNC(=N)N)C(=O)N[C@@H](CCC(=O)O)C(=O)N1CCC[C@H]1C(N)=O)C(C)C | MRGPRX2 | calcium signal, agonist |  | pEC50 | < 4.70
Cc1c(Cc2cccc(N(C)S(=O)(=O)CCCN3CCN(c4ccc(Nc5c(C(N)=O)cnc6ccc(-c7cnc8ccccc8c7)cc56)cc4C(F)(F)F)CC3)c2)c(=O)oc2cc(OC(=O)N(C)C)ccc12 | Dual specificity mitogen-activated protein kinase kinase 1 (MAP2K1, Homo sapiens, UniProt Q02750) | enzyme activity, inhibitor, mobility shift |  | pIC50 | 5.30
C[C@@H](O)[C@@H]1NC(=O)[C@H](CCCCN)NC(=O)[C@H](Cc2c[nH]c3ccccc23)NC(=O)[C@H](Cc2ccccc2)NC(=O)[C@H](Cc2ccccc2)NC(=O)[C@H](CC(N)=O)NC(=O)[C@H](CCCCN)NC(=O)[C@@H](NC(=O)[C@@H]2CCCN2)CSSC[C@@H](C(=O)N[C@@H](CCCCN)C(=O)O)NC(=O)[C@H](CO)NC(=O)[C@H](CO)NC(=O)[C@H](Cc2ccccc2)NC1=O | MRGPRX2 | calcium signal, agonist |  | pEC50 | 7.10
CC(=O)C1=CC[C@H]2[C@@H]3CCC4=CC(=O)CC[C@]4(C)[C@H]3CC[C@]12C | CYP17A1 | binding, absorbance |  | pKd | 6.27
CC(C)C[C@H](NC(=O)[C@H](Cc1ccccc1)NC(=O)c1cnccn1)B(O)O | Cathepsin G (CTSG, Homo sapiens, UniProt P08311) | enzyme activity, inhibitor |  | pIC50 | 4.44
NC(=O)[C@@H]1CCCN1C(=O)[C@H](CCC(=O)O)NC(=O)[C@@H]1CCC(=O)N1 | MRGPRX2 | calcium signal, agonist |  | pEC50 | < 4.70
